In ChEMBL document CHEMBL1133270, “Cinnamaldehydes inhibit cyclin dependent kinase 4/cyclin D1” (Bioorg Med Chem Lett, 2000) one finds inhibition and IC50 data, which are given here for 34 compounds.

Common to all, as to format: protein-complex assay
The target of test [1] is Cyclin-dependent kinase 4/cyclin D1 (Homo sapiens) (UniProt P11802+P24385). Briefly: Inhibitory activity against Cyclin D1-cyclin-dependent kinase 4. Further details: concentration or dose not given beside the values. As to conditions: concentration not given here. An outline of the steps: (§1)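 GST-cyclin D1-CDK4 from baculovirus-infected Sf21 cells, purified by glutathione chromatography, used at 200 nM. The substrate was a GST-RB fusion (RB residues 792–928), with ATP plus [γ-³³P]ATP. Compounds were added and the reaction ran 30 min at 30 °C, then was stopped with ice-cold 30% TCA. Products were captured on PVDF filter plates and ³³P-RB counted by scintillation. Inhibition is expressed relative to an inhibitor-free control.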

The target of test [2] is Cyclin-dependent kinase 1/cyclin B (Homo sapiens, UniProt P06493). The test can be described thus: Inhibition of Cyclin B-cyclin-dependent kinase 1. An outline of the steps:
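Cyclin B-CDK1 purified from starfish oocytes; histone H1 as substrate; kinase reaction run for 10 min at 30 °C. Read-out is histone H1 phosphorylation, expressed as a percentage of the control reaction run without inhibitor.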

Test [3] has as its target T1, Cyclin-dependent kinase 4/cyclin D1 (Homo sapiens, UniProt P11802). Briefly: Inhibition of Cyclin D1-cyclin-dependent kinase 4. An outline of the steps:
as §1

Test [4] deals with T1, Cyclin-dependent kinase 4/cyclin D1. The test can be described thus: Inhibition of Cyclin D1-Cyclin dependent kinase 4. Put shortly:
as §1

T1 sequence (P11802 whole entry): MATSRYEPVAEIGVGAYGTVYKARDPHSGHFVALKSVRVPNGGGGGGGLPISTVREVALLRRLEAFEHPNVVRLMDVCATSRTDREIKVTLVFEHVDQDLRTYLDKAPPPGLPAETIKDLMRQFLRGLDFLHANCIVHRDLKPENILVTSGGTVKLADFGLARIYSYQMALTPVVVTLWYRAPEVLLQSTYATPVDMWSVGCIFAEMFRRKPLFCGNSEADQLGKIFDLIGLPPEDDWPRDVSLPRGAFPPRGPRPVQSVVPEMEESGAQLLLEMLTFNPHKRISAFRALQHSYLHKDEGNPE
T1 sequence (P24385 whole entry, further chain): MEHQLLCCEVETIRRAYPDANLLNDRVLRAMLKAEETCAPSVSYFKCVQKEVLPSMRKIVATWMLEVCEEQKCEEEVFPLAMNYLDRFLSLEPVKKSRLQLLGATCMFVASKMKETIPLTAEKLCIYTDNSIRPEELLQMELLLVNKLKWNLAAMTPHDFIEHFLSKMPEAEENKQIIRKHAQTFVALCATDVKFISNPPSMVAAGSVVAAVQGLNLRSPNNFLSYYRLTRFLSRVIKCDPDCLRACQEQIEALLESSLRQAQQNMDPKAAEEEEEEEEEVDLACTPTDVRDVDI

One may read the inhibition as the share of the control response that was lost under treatment. On to `COc1ccc(/C=C/C=O)cc1OCc1ccc(Br)cc1`, for which, in test [1], the inhibition worked out at 58%.
`COc1ccc(COc2ccccc2/C=C/C=O)cc1`: the inhibition in test [1] came out at 59%.
Same read-out and setting: with `CC(Oc1ccccc1/C=C/C=O)c1ccccc1` (stereo unspecified) the figure was 63%; with `Cc1ccc(COc2ccccc2/C=C/C=O)cc1`, 68%.
Regarding `COc1ccc2c(COc3cccc(/C=C/C=O)c3)cc(=O)oc2c1`, the inhibition in test [1] was 53%.
The IC50 is the concentration needed to halve the response being measured. Consider `O=C/C=C/c1ccccc1OCc1ccccc1`, for which the IC50 in test [2] worked out at 50 µM; in test [3], 11 µM. In test [1], the inhibition stood at 85%.
On to `COc1ccccc1COc1cccc(/C=C/C=O)c1`, for which the inhibition in test [1] turned out to be 65%.
Same read-out and setting: with `N#Cc1ccccc1COc1cccc(/C=C/C=O)c1` the figure was 45%.
On the same count and under the same terms, with `COc1ccc(/C=C/C=O)cc1O` the figure was 40%.
In turn, `O=C/C=C/c1cccnc1` yielded an inhibition in test [1] of 54%.
Regarding `O=C/C=C/c1cccc(OCc2ccccc2)c1`, the IC50 in test [2] turned out to be 50 µM; in test [3], 7.5 µM. In test [1], the inhibition was 94%.
The compound `O=C/C=C/c1ccccc1OC(=O)c1ccc(F)cc1` came in with an inhibition in test [1] of 25%.
Consider `CC(Oc1cccc(/C=C/C=O)c1)c1ccccc1` (stereo unspecified), for which the inhibition in test [1] turned out to be 77%.
The same measure, in the same setting: with `O=C/C=C/c1ccccc1OC(=O)c1ccccc1` the figure was 52%.
On the same count and under the same terms, next, `O=C(O)/C=C/c1ccccc1O`: below 10%; `O=C/C=C/c1ccccc1Cl`: 51%; `Cc1ccc(C(=O)Oc2ccccc2/C=C/C=O)cc1`: 50%.
Still for that read-out and setting: next, `O=C/C=C/c1ccccc1OCc1cccc2ccccc12`: 38%; `COc1ccc(COc2cccc(/C=C/C=O)c2)cc1`: 82%; `O=C/C=C/c1cccc(OCCc2ccccc2)c1`: 80%.
Regarding `N#Cc1ccccc1COc1ccccc1/C=C/C=O`, the inhibition in test [1] came out at 22%.
On to `O=C/C=C/c1ccccc1OCc1ccc(Br)cc1`, for which, in test [1], the inhibition turned out to be 71%.
On the same count and under the same terms, next, `O=C/C=C/c1ccccc1[N+](=O)[O-]`: 30%.
With `Cc1ccccc1COc1cccc(/C=C/C=O)c1`, the IC50 is 60 µM in test [2] and 15 µM in test [3]. This compound registered an inhibition in test [1] of 73%.
In test [1], `Cc1ccc(COc2cccc(/C=C/C=O)c2)cc1` returned an inhibition of 84%.
Same read-out and setting: with `COc1ccccc1COc1ccccc1/C=C/C=O` the figure was 43%.
On to `Cc1ccccc1COc1ccccc1/C=C/C=O`, for which the IC50 stood at 200 µM in test [2] and 18 µM in test [3]. Further, the inhibition in test [1] turned out to be 70%.
`O=C/C=C/c1cccc(OCc2ccc3c(c2)C(=O)c2ccccc2C3=O)c1` displayed an inhibition in test [1] of 34%.
Same read-out and setting: with `O=C/C=C/c1cccc(OCc2cccc3ccccc23)c1` the figure was 85%.
As for `O=C/C=C/c1cccc(O)c1`, the values for the IC50 in test [2] and in test [4] were 30 µM and 45 µM, respectively. In test [1], this compound had an inhibition of 40%.
In test [1], `O=C/C=C/c1cccc(OCc2ccc(Br)cc2)c1` gave an inhibition of 88%.
Turning to `O=C/C=C/c1ccccc1O` [2-HYDROXYCINNAMALDEHYDE], the IC50 in test [2] was 130 µM; in test [3] it was 35 µM. The compound further came in with an inhibition in test [1] of 50%.
`O=C/C=C/c1ccccc1OCCc1ccccc1` came in with an inhibition in test [1] of 72%.
For `COc1ccccc1C(=O)Oc1ccccc1/C=C/C=O`, the inhibition in test [1] came to 23%.
